Measured values as given in ChEMBL document CHEMBL6177924, “Synthesis and antifungal evaluation of new azole derivatives containing 1,2,3-triazole” (RSC Med Chem, 2025).
Calls of active or inactive are those of the source. The rule behind the calls is not given here.

What was measured:
[1] = system: Candida albicans; assay: Antifungal activity against Candida albicans assessed as sparse distribution of fungal cells at 0.27 to 1.06 microg/ml measured after 4 to 8 hrs by inverted microscopic analysis; type: functional, organism-based; conditions: dose 0.27-1.06 µg/ml, time 4-8 hrs
Outline: (§1)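 Hyphae were induced in SD+10% FBS or in Spider medium. Log-phase cells at 1×10^5 CFU/mL final, 1 mL per well in 24-well plates, 3 wells per group. Drug at 0.27, 0.53 or 1.06 µg/mL, fluconazole, or no-drug control. Incubated at 30 °C; hyphal formation observed and photographed by inverted microscope at 4 h and 8 h.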

[2] = system: Candida albicans; assay: Antifungal activity against Candida albicans assessed as inhibition of yeast state o mycelium state transformation at 0.27 to 1.06 microg/ml measured after 4 to 8 hrs by inverted microscopic analysis; type: functional, organism-based; conditions: dose 0.27-1.06 µg/ml, time 4-8 hrs; outline: as §1
[3] = system: Candida albicans; assay: Antifungal activity against Candida albicans assessed as reduction in invasion ability at 0.27 to 1.06 microg/ml measured after 4 to 8 hrs by inverted microscopic analysis; type: functional, organism-based; conditions: dose 0.27-1.06 µg/ml, time 4-8 hrs; outline: as §1
[4] = system: Candida albicans; assay: Antibiofilm activity in Candida albicans SC5314 assessed as decrease in number of mycelia at 0.27 microg/ml measured after 24 hrs by inverted microscopic analysis; type: functional, organism-based; conditions: dose 0.27 µg/ml
Outline: (§2)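 Log-phase C. albicans in RPMI1640+10% FBS at 1×10^5 CFU/mL allowed to adhere in 24-well plates for 90 min at 30 °C; unattached medium removed. 1 mL medium with drug (0.27, 0.53, 1.06 µg/mL) or without drug added; 24 h at 30 °C. Biofilm stained with crystal violet 30 min, washed 3× with PBS, viewed by inverted microscope.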

[5] = system: Candida albicans; assay: Antibiofilm activity in Candida albicans SC5314 assessed as appearance of short mycelia at 0.27 microg/ml measured after 24 hrs by inverted microscopic analysis; type: functional, organism-based; conditions: dose 0.27 µg/ml; outline: as §2
[6] = system: Candida albicans; assay: Antibiofilm activity in Candida albicans SC5314 assessed as appearance of yeast form of fungal cells at 0.27 microg/ml measured after 24 hrs by inverted microscopic analysis; type: functional, organism-based; conditions: dose 0.27 µg/ml; outline: as §2
[7] = system: Candida albicans; assay: Induction of morphological changes in Candida albicans assessed as absence of intracellular substance at 0.53 microg/ml incubated for 16 to 24 hrs by transmission electron microscopic analysis; type: functional, organism-based; conditions: dose 0.53 µg/ml, time 16-24 hrs
Outline: (§3)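 C. albicans at 5×10^5 CFU/mL in SDB shaken with drug (0.27, 0.53, 1.06 µg/mL), fluconazole or no drug at 30 °C, 150 r/min, for 16-24 h. Pellets washed with PBS and fixed in cold 3% paraformaldehyde/2.5% glutaraldehyde at 4 °C, then 1% OsO4. Dehydrated in acetone and embedded in Epon-812. 60-90 nm sections stained with uranyl acetate and lead citrate, imaged by TEM.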

[8] = system: Candida albicans; assay: Induction of morphological changes in Candida albicans assessed as unclear cell membrane outline at 0.53 to 1.06 microg/ml incubated for 16 to 24 hrs by transmission electron microscopic analysis; type: functional, organism-based; conditions: dose 0.53-1.06 µg/ml, time 16-24 hrs; outline: as §3
[9] = system: Candida albicans; assay: Induction of morphological changes in Candida albicans assessed as effect on cytoplasmic structure at 0.53 to 1.06 microg/ml incubated for 16 to 24 hrs by transmission electron microscopic analysis; type: functional, organism-based; conditions: dose 0.53-1.06 µg/ml, time 16-24 hrs; outline: as §3
[10] = system: Candida albicans; assay: Induction of morphological changes in Candida albicans assessed as effect on cytoplasmic morphology at 0.53 to 1.06 microg/ml incubated for 16 to 24 hrs by transmission electron microscopic analysis; type: functional, organism-based; conditions: dose 0.53-1.06 µg/ml, time 16-24 hrs; outline: as §3
[11] = system: 16HBE14o-; assay: Cytotoxicity against human 16HBE14o- cells assessed as reduction in cell viability at <=4 microg/ml incubated for 48 hrs by CCK8 assay; type: toxicity, cell-based; conditions: dose < 4 µg/ml
Outline: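 16HBE cells in RPMI1640 with 10% FBS and 1% antibiotics, seeded in 96-well plates and attached for 24 h at 37 °C. Drug serially diluted 5-fold from 100 µg/mL in complete medium, with growth and blank controls. Exposure 48 h, then viability read with CCK8 reagent.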

For `O=C(Cn1cc(COC(Cn2ccnc2)c2ccc(Cl)cc2Cl)nn1)c1ccc2ccccc2c1` (stereo unspecified), the Activity [1] was “Active”, the Activity [2] was “Active; Better Than That Of Fluconazole Group” and the Activity [3] was “Active; Better Than That Of Fluconazole Group”. For the same compound, the Activity [4] was “Active”, the Activity [5] was “Active” and the Activity [6] was “Active”. The Activity [7] was “Active”, the Activity [8] was “Active” and the Activity [9] was “Active”. The Activity [10] was “Active” and the Activity [11] was “Non-toxic”.
